According to PMC2643122 (Molecular Microbiology, 2008):
Entries after “also recorded” stand apart in the source; their conditions may differ. Where no end group is shown, it is not given here.

What was measured:
human tissues = settings: discussion statement without its own reference; cited from earlier work
yeast cells = settings: ref Koshlukova et al., 2000; Vylkova et al., 2007; cited from earlier work
rSsa2p [1] = target: T1, rSsa2p (Candida albicans, UniProt P46587); assay: Limited thermolysin proteolysis of cross-linked rSsa2p–BHst 5 complexes; format: binding; settings: thermolysin 5 μg ml^−1, 30°C, 1 h; silver-stained 15% SDS-PAGE
C. albicans Ssa2p = settings: ref Li et al., 2006; cited from earlier work
C. albicans [2] = assay: Candidacidal assay of Hst 5; format: cell-based, Candida albicans
Procedure, shortened: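 Strains (integrated at RP10 in ssa2Δ background) grown overnight in YPD with uridine 50 μg ml−1 at 30°C, washed twice in 10 mM NaPB, resuspended to 10^6 cells ml−1. Exposed to 15 μM Hst 5, 1 h, 30°C, 250 r.p.m. Diluted, 500 cells plated on YPD agar, 48 h room temperature. Percent death versus buffer-only cells. Three independent transformants per mutant; each assay repeated ≥3 times.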

rSsa2p [3] = target: T1, rSsa2p; assay: FPLC gel filtration determination of dissociation constants; format: binding
Candida albicans = settings: cited from earlier work
C. albicans [4] = assay: Hst 5 translocation assay; format: cell-based, Candida albicans
Procedure, shortened: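 Early log-phase cells (1 × 10^8) were washed twice and suspended in 1 ml 10 mM NaPB, then given biotinylated Hst 5 (15 μM final) for 30 min at room temperature. Washed cells were pelleted at 3 300 g, 4°C, glass-bead disrupted and spun 15 700 g, 10 min. Cytosolic protein (10 μg) was separated by 16% Tricine SDS-PAGE, blotted with streptavidin-HRP, detected by ECL and quantified densitometrically. Means ± standard errors of triplicate independent assays.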

[5] = ref Li et al., 2006; cited from earlier work
DnaK = settings: 2001, cited from earlier work; for binding by bacterial DnaK related to uptake and killing: ref Kragol et al.

T1 sequence (P46587 whole entry): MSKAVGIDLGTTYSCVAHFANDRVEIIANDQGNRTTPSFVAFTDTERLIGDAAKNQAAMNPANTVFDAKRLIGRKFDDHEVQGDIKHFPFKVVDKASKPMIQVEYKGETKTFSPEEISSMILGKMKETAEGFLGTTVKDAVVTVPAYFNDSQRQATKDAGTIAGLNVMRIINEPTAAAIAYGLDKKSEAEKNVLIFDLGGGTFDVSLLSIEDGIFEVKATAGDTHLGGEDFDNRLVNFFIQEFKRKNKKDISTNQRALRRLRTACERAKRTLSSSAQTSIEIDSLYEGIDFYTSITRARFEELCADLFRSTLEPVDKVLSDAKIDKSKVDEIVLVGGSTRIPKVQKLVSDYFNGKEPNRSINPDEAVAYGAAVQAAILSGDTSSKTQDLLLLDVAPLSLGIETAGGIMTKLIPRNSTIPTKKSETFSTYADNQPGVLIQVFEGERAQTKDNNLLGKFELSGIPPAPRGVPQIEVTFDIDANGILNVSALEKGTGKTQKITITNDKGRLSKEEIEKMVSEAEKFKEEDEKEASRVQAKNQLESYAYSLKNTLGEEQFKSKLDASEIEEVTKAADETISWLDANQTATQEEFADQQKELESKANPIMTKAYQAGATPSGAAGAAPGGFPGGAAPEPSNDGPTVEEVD

C[C@H](NC(=O)[C@H](Cc1cnc[nH]1)NC(=O)[C@H](CO)NC(=O)[C@@H](N)CC(=O)O)C(=O)N[C@@H](CCCCN)C(=O)N[C@@H](CCCNC(=N)N)C(=O)N[C@@H](Cc1cnc[nH]1)C(=O)N[C@@H](Cc1cnc[nH]1)C(=O)NCC(=O)N[C@@H](Cc1ccc(O)cc1)C(=O)N[C@@H](CCCCN)C(=O)N[C@@H](CCCNC(=N)N)C(=O)N[C@@H](CCCCN)C(=O)N[C@@H](Cc1ccccc1)C(=O)N[C@@H](Cc1cnc[nH]1)C(=O)N[C@@H](CCC(=O)O)C(=O)N[C@@H](CCCCN)C(=O)N[C@@H](Cc1cnc[nH]1)C(=O)N[C@@H](Cc1cnc[nH]1)C(=O)N[C@@H](CO)C(=O)N[C@@H](Cc1cnc[nH]1)C(=O)N[C@@H](CCCNC(=N)N)C(=O)NCC(=O)N[C@@H](Cc1ccc(O)cc1)C(=O)O [Hst 5, Histatin 5]
toxicity to human tissues (human tissues): without being toxic to human tissues | selective leakage of intracellular ions and ATP (yeast cells): induces selective leakage of intracellular ions and ATP from yeast cells | effect of binding on thermolysin digestion sites of rSsa2p (rSsa2p [1]): substantially alters available thermolysin digestion sites exposed for enzymatic cleavage | association with Ssa2p compared with Ssa1p (C. albicans Ssa2p): stronger association | reduction in cellular killing, Ssa2 150−156 mutant strain (C. albicans [2]; P1 mutant Ssa2(150−156A3) as printed, 15 μM Hst 5, 1 h at 30°C): approximately 20% | loss of killing function, Ssa2(150−156A4) strain (C. albicans [2]; P1 mutant, result in words, 15 μM Hst 5, 1 h at 30°C): mild to moderate loss of function | killing, Ssa2(334−338A3) strain (C. albicans [2]; T2 mutant with defective cell wall secretion of Ssa2p, 15 μM Hst 5, 1 h at 30°C): reduced Hst 5 translocation and killing to levels of the ssa2Δ knockout; also recorded: significant loss of cytotoxic and transport functions | killing, Ssa2(131−135A3) strain (C. albicans [2]; downstream T1 mutant, 15 μM Hst 5, 1 h at 30°C): reduced, but did not prevent Hst 5 killing and intracellular uptake; also recorded: mild to moderate loss of function | effect of mutations within Ssa2(342–355) on killing (C. albicans [2]; spot 32 region, data not shown): did not alter Hst 5 killing or translocation | competition for nucleotide binding sites in Ssa2p (rSsa2p [3]; gel filtration with ATP or ADP): does not compete for nucleotide binding sites in Ssa2p | fold improvement of binding affinity by nucleotides (rSsa2p [3]; presence of nucleotides, gel filtration): 10 -fold | resistance of SSA1 knockouts to Hst 5 (Candida albicans; SSA1 knockout, ref Li et al., 2006): only mildly resistant | intracellular uptake and killing in C. albicans SSA2 deletion mutants (Candida albicans; SSA2 deletion, ref Li et al., 2006): significantly reduced | fungicidal activity for Candida albicans and other fungal pathogens (Candida albicans; associated with oral candidiasis, background statement without its own reference): strongly fungicidal | inhibition of Hst 5 killing by drugs blocking endocytosis (Candida albicans; pre-treatment of cells, ref Zhu et al., 2006): inhibited by pre-treatment of cells with drugs blocking endocytosis | salt sensitivity (Candida albicans; ref Dong et al., 2003, Jang et al., 2008): salt sensitive | time course of translocation (C. albicans [4]; BHst 5 15 μM, NaPB, room temperature): Translocation happens very rapidly following only 5 min incubation; also recorded: the majority of Hst 5 is translocated intracellularly after 30 min | reduction in Hst 5 translocation, Ssa2 150−156 mutant strain (C. albicans [4]; P1 mutant Ssa2(150−156A3) as printed, BHst 5 15 μM): approximately 20% | intracellular translocation, Ssa2(334−338A3) strain (C. albicans [4]; T2 mutant with defective cell wall secretion of Ssa2p, BHst 5 15 μM): reduced Hst 5 translocation and killing to levels of the ssa2Δ knockout | intracellular translocation, Ssa2(131−135A3) strain (C. albicans [4]; downstream T1 mutant, BHst 5 15 μM): reduced, but did not prevent Hst 5 killing and intracellular uptake | effect of mutations within Ssa2(342–355) on translocation (C. albicans [4]; spot 32 region, data not shown): did not alter Hst 5 killing or translocation | uptake in Ssa2p deletion mutants (C. albicans [4]; ssa2Δ): reduced but measurable uptake | self-aggregation [5]: high propensity for self-aggregation

pyrrhocoricin: cationic antimicrobial peptide (VDKGSYLPRPTPPRPIYNRN; ends and bridges not checked; UniProt P37362 1-20, looked up)
binding by bacterial DnaK related to uptake and killing (DnaK): shown to be related to their intracellular uptake and killing functions | probable interaction site on DnaK (DnaK; ref Otvos et al., 2000, Kragol et al.): C-terminal variable region of the lid domain outside the conventional peptide binding region

drosocin: cationic antimicrobial peptide (GKPRPYSPRPTSHPRPIRV; ends and bridges not checked; UniProt P36193 22-40, looked up)
binding by bacterial DnaK related to uptake and killing (DnaK): shown to be related to their intracellular uptake and killing functions

human β defensin 2
killing of candidal cells via uptake mechanism involving Ssa proteins (Candida albicans; ref Vylkova et al., 2006): can kill candidal cells
